According to ChEMBL document CHEMBL3259802, “Anticonvulsant evaluation of clubbed indole-1,2,4-triazine derivatives: a synthetic approach” (Eur J Med Chem, 2014):
The source made the active and inactive calls. No cut-off for these calls is given here.

Assays:
[1] = Neurotoxicity in ip dosed Swiss albino mouse measured during phase 2 trials by rotarod test; type: toxicity, organism-based; details: in vivo
How it was run: (§1)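 Phase II quantitation: groups of six mice given a range of i.p. doses until at least three points fell within 10–90% seizure protection (MES or scPTZ) or rotarod neurotoxicity, tested at time of peak effect.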

Mus musculus [2] = experiment: Anticonvulsant activity in Swiss albino mouse assessed as protection against maximal electroshock-induced tonic-clonic seizure spread measured at 300 mg/kg, ip after 0.5 hrs by MES test; type: functional, organism-based; design: dose 300 mg/kg
How it was run: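 Groups of four mice, screened 24 h beforehand with corneal shock (50 mA, 60 Hz, 0.2 s), saline drop in each eye. Test doses of 30, 100 or 300 mg/kg ip were suspended in 0.5% sodium carboxymethylcellulose. The shock was applied 0.5 h and 4.0 h after dosing. Protection: abolition of hind-limb tonic extension in half or more of the animals.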

Mus musculus [3] = experiment: Anticonvulsant activity in ip dosed Swiss albino mouse assessed as protection against pentylenetetrazole-induced seizures after 0.5 hrs; type: functional; details: read-out: MED
How it was run: (§2)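 Compounds in 0.5% sodium carboxymethylcellulose injected i.p. at 30, 100, 300 mg/kg (four mice per dose); at 0.5 h or 4 h, pentylenetetrazol 70 mg/kg given s.c. as 0.5% solution in posterior midline. Observation 30 min; absence of clonic spasm in half or more of animals scored as protection.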

Mus musculus [4] = experiment: Anticonvulsant activity in ip dosed Swiss albino mouse assessed as protection against pentylenetetrazole-induced seizure measured at the time of peak effect during phase 2 trials; type: functional; how it was run: as §1
Mus musculus [5] = experiment: Anticonvulsant activity in ip dosed Swiss albino mouse assessed as protection against maximal electroshock-induced seizure measured at the time of peak effect during phase 2 trials by MES test; type: functional; how it was run: as §1
Mus musculus [6] = experiment: Anticonvulsant activity in ip dosed Swiss albino mouse assessed as protection against pentylenetetrazole-induced seizures after 4 hrs; type: functional; details: read-out: MED; how it was run: as §2
Mus musculus [7] = experiment: Anticonvulsant activity in Swiss albino mouse assessed as protection against maximal electroshock-induced tonic-clonic seizure spread measured at 300 mg/kg, ip after 4 hrs by MES test; type: functional, organism-based; design: dose 300 mg/kg
How it was run: (§3)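 Swiss albino mice pre-screened 24 h earlier with 50 mA, 60 Hz, 0.2 s corneal shock; saline drop in eyes. Compounds in 0.5% sodium carboxymethylcellulose given i.p. at 30, 100 and 300 mg/kg; MES applied after 0.5 h and 4 h. Protection = abolition of hind limb tonic extensor component in half or more of four mice.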

Rattus norvegicus [8] = experiment: Increase in GABA level in Wistar rat whole brain at 100 mg/kg, ip after 2 hrs measured per 100 mg of tissue (reference value: 46.8 +/- 6.03 ug); type: functional; details: route intraperitoneal
How it was run: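 Adult Wistar rats, six per group, given 100 mg/kg i.p. (clobazam 30 mg/kg p.o. reference); decapitated 2 h later, whole brains put into ice-cold 80% ethanol and GABA determined enzymatically in tissue extracts. Mean ± SEM; Student's t test versus control.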

Mus musculus [9] = experiment: Anticonvulsant activity in Swiss albino mouse assessed as seizure latency to onset of clonus at 100 mg/kg, po administered 60 mins prior to pentylenetetrazole challenge (reference value: 1.54 +/- 0.90 mins); type: functional
Mus musculus [10] = experiment: Anticonvulsant activity in Swiss albino mouse assessed as time duration of hind limb tonic extenstion at 100 mg/kg, po administered 60 mins prior to maximal electroshock exposure by MES test (reference value: 16.20 +/- 0.50 secs); type: functional, Hindlimb
How it was run: (§4)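 Mice (n=6/group) dosed orally at 100 mg/kg in 0.5% sodium carboxymethylcellulose 60 min before maximal electroshock (150 mA, 0.2 s, corneal electrodes). Duration of hind limb tonic extension noted; abolition scored as protection (% protected). Vehicle controls; mean ± SEM, one-way ANOVA followed by Dunnett's method.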

Mus musculus [11] = organism: Mus musculus; experiment: Protective index, ratio of TD50 for Swiss albino mouse to ED50 for anticonvulsant activity in PTZ-treated Swiss albino mouse
Mus musculus [12] = experiment: Anticonvulsant activity in ip dosed Swiss albino mouse assessed as protection against maximal electroshock-induced tonic-clonic seizure spread measured after 0.5 hrs by MES test; type: functional; details: read-out: MED; how it was run: as §3
Mus musculus [13] = experiment: Neurotoxicity in Swiss albino mouse assessed as motor impairment at 100 mg/kg, po by rotarod test; type: toxicity, organism-based; design: dose 100 mg/kg, route oral; details: in vivo
How it was run: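 Mice trained on rotarod (3.2 cm, 10 rpm) received 100 mg/kg orally in 0.5% sodium carboxymethylcellulose; neurotoxicity scored as percentage of animals failing to keep equilibrium on rod for 60 s.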

Rattus norvegicus [14] = organism: Rattus norvegicus; experiment: Displacement of [3H]BTX-B from neurotoxin site 2 of voltage-gated sodium channel in rat cerebral cortex synaptoneurosomes at 100 uM by scintillation counting analysis; type: tissue-based
Rattus norvegicus [15] = experiment: Increase in GABA level in Wistar rat whole brain at 30 mg/kg, po for 7 days measured at 4 hrs after last drug dose per 100 mg of tissue (reference value: 49.2 +/- 3.01 ug); type: functional
[16] = Displacement of [3H]BTX-B from neurotoxin site 2 of voltage-gated sodium channel in rat cerebral cortex synaptoneurosomes by scintillation counting analysis; type: tissue-based
Mus musculus [17] = experiment: Neurotoxicity in Swiss albino mouse assessed as minimal motor impairment at 300 mg/kg, ip after 0.5 hrs by rotarod test; type: toxicity, organism-based; design: dose 300 mg/kg, route intraperitoneal; details: in vivo
How it was run: (§5)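 Rotarod minimal motor impairment: mice trained on 3.2 cm rod at 10 rpm; i.p. doses of 30, 100 and 300 mg/kg, four mice each, tested at 0.5 h and 4 h. Neurotoxicity = failure to stay on rod at least 1 min in each of three trials.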

Mus musculus [18] = experiment: Neurotoxicity in Swiss albino mouse assessed as minimal motor impairment at 300 mg/kg, ip after 4 hrs by rotarod test; type: toxicity, organism-based; design: dose 300 mg/kg, route intraperitoneal; details: in vivo; how it was run: as §5
Mus musculus [19] = experiment: Anticonvulsant activity in Swiss albino mouse assessed as protection against PTZ-induced seizure at 100 mg/kg, po administered 60 mins prior to pentylenetetrazole challenge; type: functional
Mus musculus [20] = experiment: Anticonvulsant activity in ip dosed Swiss albino mouse assessed as protection against maximal electroshock-induced tonic-clonic seizure spread measured after 4 hrs by MES test; type: functional; details: read-out: MED; how it was run: as §3
Mus musculus [21] = experiment: Anticonvulsant activity in Swiss albino mouse assessed as protection against maximal electroshock-induced seizures at 100 mg/kg, po administered 60 mins prior to maximal electroshock exposure by MES test; type: functional; how it was run: as §4
Mus musculus [22] = experiment: Anticonvulsant activity in Swiss albino mouse assessed as decrease in time duration of hind limb tonic extenstion at 30 mg/kg, po administered 60 mins prior to maximal electroshock exposure by MES test; type: functional, organism-based; design: dose 30 mg/kg; details: Hindlimb
Mus musculus [23] = experiment: Anticonvulsant activity in Swiss albino mouse assessed as protection against maximal electroshock-induced seizures at 30 mg/kg, po administered 60 mins prior to maximal electroshock exposure by MES test; type: functional
Mus musculus [24] = experiment: Neurotoxicity in Swiss albino mouse assessed as minimal motor impairment at 100 mg/kg, ip after 0.5 hrs by rotarod test; type: toxicity, organism-based; design: dose 100 mg/kg, route intraperitoneal; details: in vivo; how it was run: as §5
Mus musculus [25] = experiment: Neurotoxicity in Swiss albino mouse assessed as minimal motor impairment at 100 mg/kg, ip after 4 hrs by rotarod test; type: toxicity, organism-based; design: dose 100 mg/kg, route intraperitoneal; details: in vivo; how it was run: as §5
Mus musculus [26] = experiment: Anticonvulsant activity in Swiss albino mouse assessed as protection against pentylenetetrazole-induced seizures at 300 mg/kg, ip after 0.5 hrs; type: functional, organism-based; design: dose 300 mg/kg; how it was run: as §2
Rattus norvegicus [27] = experiment: Increase in GABA level in Wistar rat whole brain at 30 mg/kg, po after 2 hrs measured per 100 mg of tissue (reference value: 46.8 +/- 6.03 ug); type: functional
Mus musculus [28] = experiment: Anticonvulsant activity in Swiss albino mouse assessed as protection against PTZ-induced seizure at 200 mg/kg, po administered 60 mins prior to pentylenetetrazole challenge; type: functional

NC1NC(=S)NN=C1n1c(-c2ccccc2)c(S(N)(=O)=O)c2cc(Cl)ccc21 (configuration not stated)
TD50 [1]: 185 mg/kg

NC1NC(=S)NN=C1n1c(-c2ccccc2)c(C(=O)O)c2cc(C(F)(F)F)ccc21 (configuration not stated)
TD50 [1]: 100 mg/kg

CCC1(C)CC(=O)NC1=O (configuration not stated) [ETHOSUXIMIDE]
Activity (Mus musculus [2]): inactive | minimal effective dose (Mus musculus [3]): 100 mg/kg | ED50 (Mus musculus [4]): 130 mg/kg | ED50 (Mus musculus [5]): > 1000 mg/kg | minimal effective dose (Mus musculus [6]): 300 mg/kg | Activity (Mus musculus [7]): inactive

CC(=O)c1c(-c2ccccc2)n(C2=NNC(=S)NC2N)c2ccc(F)cc12 (configuration not stated)
minimal effective dose (Mus musculus [3]): 100 mg/kg | Activity (Rattus norvegicus [8]): 93.5 µg | Time (Mus musculus [9]): 9.8 min | Time (Mus musculus [10]): 5.4 s | ED50 (Mus musculus [4]): 68 mg/kg | Ratio TD50/ED50 (Mus musculus [11]): 3.39 | minimal effective dose (Mus musculus [12]): 30 mg/kg | Activity (Mus musculus [13]): Non-toxic | inhibition (Rattus norvegicus [14]): 50.4% | Activity (Rattus norvegicus [15]): 110 µg | ED50 (Mus musculus [5]): 7 mg/kg | IC50 [16]: 108 µM | minimal effective dose (Mus musculus [6]): 100 mg/kg | TD50 [1]: 290 mg/kg | Activity (Mus musculus [17]): Non-toxic | Activity (Mus musculus [18]): Non-toxic | Activity (Mus musculus [19]): 83.3% | minimal effective dose (Mus musculus [20]): 30 mg/kg | Activity (Mus musculus [21]): 100%

NC(=O)c1c(-c2ccccc2)n(C2=NNC(=S)NC2N)c2ccc([N+](=O)[O-])cc12 (configuration not stated)
minimal effective dose (Mus musculus [3]): 300 mg/kg | Activity (Rattus norvegicus [8]): 85.4 µg | Time (Mus musculus [10]): 12.7 s | minimal effective dose (Mus musculus [12]): 30 mg/kg | Activity (Mus musculus [13]): Non-toxic | Activity (Rattus norvegicus [15]): 88.4 µg | ED50 (Mus musculus [5]): 24 mg/kg | minimal effective dose (Mus musculus [6]): 300 mg/kg | TD50 [1]: 125 mg/kg | Activity (Mus musculus [17]): Non-toxic | Activity (Mus musculus [18]): Non-toxic | minimal effective dose (Mus musculus [20]): 30 mg/kg | Activity (Mus musculus [21]): 50%

O=C1NC(=O)C(c2ccccc2)(c2ccccc2)N1 [PHENYTOIN]
minimal effective dose (Mus musculus [12]): 30 mg/kg | Activity (Mus musculus [13]): Non-toxic | inhibition (Rattus norvegicus [14]): 49.6% | inhibition (Mus musculus [22]): Active | Activity (Mus musculus [23]): 100% | IC50 [16]: 126 µM | Activity (Mus musculus [24]): Non-toxic | minimal effective dose (Mus musculus [20]): 30 mg/kg | Activity (Mus musculus [25]): Non-toxic

NC1NC(=S)NN=C1n1c(-c2ccccc2)c(S(N)(=O)=O)c2cc(F)ccc21 (configuration not stated)
TD50 [1]: 225 mg/kg

CC(=O)c1c(-c2ccccc2)n(C2=NNC(=S)NC2N)c2ccc(C(F)(F)F)cc12 (configuration not stated)
Activity (Rattus norvegicus [8]): 75.4 µg | Time (Mus musculus [10]): 13.5 s | minimal effective dose (Mus musculus [12]): 30 mg/kg | Activity (Rattus norvegicus [15]): 79.1 µg | ED50 (Mus musculus [5]): 40 mg/kg | minimal effective dose (Mus musculus [6]): 300 mg/kg | TD50 [1]: 95 mg/kg | Activity (Mus musculus [17]): Non-toxic | Activity (Mus musculus [18]): Non-toxic | minimal effective dose (Mus musculus [20]): 30 mg/kg | Activity (Mus musculus [21]): 33.3% | Activity (Mus musculus [26]): inactive

CN1C(=O)CC(=O)N(c2ccccc2)c2cc(Cl)ccc21 [CLOBAZAM]
Activity (Rattus norvegicus [27]): 101 µg | Activity (Rattus norvegicus [15]): 110 µg

CCCC(CCC)C(=O)[O-].[Na+] [VALPROATE SODIUM]
Activity (Mus musculus [28]): 100% | Activity (Mus musculus [13]): Non-toxic

NC1NC(=S)NN=C1n1c(-c2ccccc2)c(C(=O)O)c2cc([N+](=O)[O-])ccc21 (configuration not stated)
TD50 [1]: 180 mg/kg
